Measured values from ChEMBL document CHEMBL1152648, “Synthesis and biological evaluation of epothilone A dimeric compounds” (Bioorg Med Chem, 2009).
Values after ≈ are worked out from the molar mass of the structure shown.

Key:
Tubulin (Sus scrofa) [1] = molecular target: T1, Tubulin (Sus scrofa) (UniProt P02554+P02550); assay: Induction of pig brain tubulin polymerization at 10 uM
A549 = assay: Cytotoxicity against human A549 cells after 72 hrs by methylene blue assay; format: functional, cell-based; conditions: A549, 72 h
Method in brief: (§1)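 Cells exposed to compounds for 72 h, then fixed. Protein content quantified by methylene blue staining. IC50 is 50% inhibition of control growth. Means ± SD of three independent experiments.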

[2] = Antiangiogenic activity in BAEC assessed as inhibition cell migration after 24 hrs by […] migration assay; format: functional; conditions: Bos taurus
Method in brief: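 BAE monolayers grown to confluence, wounded with pipette tips to give one acellular 1 mm-wide lane per well, washed, then given complete medium with or without test compounds. Same wounded areas photographed at 0, 7 and 24 h under microscope.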

[3] = Cytotoxicity against mouse betaD10 cells after 96 hrs by MTS assay; format: functional, cell-based
Method in brief: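 βD10 lung tumor cells from c-myc/c-raf double transgenic mice seeded at 10^3 cells/well and left to attach 24 h. Compounds added in medium at various concentrations for 24 or 96 h. MTS/PES reagent then 1 h at 37 °C, absorbance at 490 nm. Quintuplicates, expressed as % of control.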

Tubulin (Sus scrofa) [4] = molecular target: T1, Tubulin (Sus scrofa); assay: Induction of pig brain tubulin polymerization at 5 uM
[5] = Cytotoxicity against BAEC; conditions: Bos taurus
Method in brief: (§2)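 Cells (3 × 10^3 BAE or 2 × 10^3 HT1080) in their growth media with serial compound dilutions, 3 days, 37 °C, 5% CO2. MTT added for 4 h, formazan dissolved in 0.04 N HCl–2-propanol, read at 550 nm. Triplicate determinations. IC50 is the concentration giving 50% cell survival. Means ± SD of three independent experiments.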

MCF7 = assay: Cytotoxicity against human MCF7 cells after 72 hrs by methylene blue assay; format: functional, cell-based; conditions: MCF7, 72 h
Method in brief: as §1

[6] = Antiangiogenic activity in BAEC assessed as inhibition of tube formation after 7 hrs by cell differentiation assay; format: functional; conditions: Bos taurus
Method in brief: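 BAE cells (5 × 10^4) in DMEM plated on polymerized Matrigel (about 10.5 mg/mL), compounds added at different amounts, 37 °C, 5% CO2, 7 h. Cord/tube formation photographed at 200×. Each concentration tested in duplicate, scored by two observers.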

HT-1080 = assay: Cytotoxicity against human HT1080 cells after 3 days by MTT assay; format: functional, cell-based; conditions: HT-1080, 72 h
Method in brief: as §2

T1 sequence (P02550 whole entry, looked up): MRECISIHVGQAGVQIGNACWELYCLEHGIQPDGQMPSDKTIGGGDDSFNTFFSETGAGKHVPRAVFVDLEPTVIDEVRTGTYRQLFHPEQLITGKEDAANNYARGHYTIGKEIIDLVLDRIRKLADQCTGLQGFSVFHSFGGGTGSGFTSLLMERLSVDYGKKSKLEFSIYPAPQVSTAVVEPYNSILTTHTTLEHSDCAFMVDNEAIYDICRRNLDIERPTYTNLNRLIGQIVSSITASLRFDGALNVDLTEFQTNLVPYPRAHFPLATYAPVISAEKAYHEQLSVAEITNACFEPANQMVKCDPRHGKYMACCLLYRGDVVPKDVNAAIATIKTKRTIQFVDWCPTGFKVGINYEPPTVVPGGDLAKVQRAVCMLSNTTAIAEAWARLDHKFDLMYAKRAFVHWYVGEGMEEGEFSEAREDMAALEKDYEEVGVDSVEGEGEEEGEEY
T1 sequence (P02554 whole entry, looked up): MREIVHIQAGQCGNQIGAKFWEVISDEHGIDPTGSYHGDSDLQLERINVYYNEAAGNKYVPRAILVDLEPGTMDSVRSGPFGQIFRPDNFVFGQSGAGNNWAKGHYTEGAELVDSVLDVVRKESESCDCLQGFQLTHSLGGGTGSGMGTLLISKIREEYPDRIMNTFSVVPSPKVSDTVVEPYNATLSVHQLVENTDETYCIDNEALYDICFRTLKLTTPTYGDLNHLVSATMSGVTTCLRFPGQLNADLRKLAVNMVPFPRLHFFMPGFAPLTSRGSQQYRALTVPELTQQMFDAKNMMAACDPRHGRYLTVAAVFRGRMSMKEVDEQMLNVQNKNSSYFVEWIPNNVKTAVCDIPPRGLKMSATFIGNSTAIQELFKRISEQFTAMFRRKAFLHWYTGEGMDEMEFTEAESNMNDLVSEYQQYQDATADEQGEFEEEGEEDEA

Row | SMILES | % tubulin polymerization (Tubulin (Sus scrofa) [1]) [%] | IC50 (A549) [nM] | MIC [2] [µM] | IC50 [3] [nM] | % tubulin polymerization (Tubulin (Sus scrofa) [4]) [%] | IC50 [5] [nM] | IC50 (MCF7) [nM] | MIC [6] [µM] | IC50 (HT-1080) [nM]
1 | C/C(=C\c1csc(C)n1)[C@@H]1C[C@@H]2O[C@@H]2CCC[C@H](C)[C@H](OC(=O)CCCCCCC(=O)O[C@H]2[C@@H](C)CCC[C@H]3O[C@H]3C[C@@H](/C(C)=C/c3csc(C)n3)OC(=O)C[C@H](O)C(C)(C)C(=O)[C@@H]2C)[C@@H](C)C(=O)C(C)(C)[C@@H](O)CC(=O)O1 | 0.3 | 316 | 0.1 (≈ 0.113 µg/mL) | 2500 | 0.7 | 20 | 321 | 0.1 (≈ 0.113 µg/mL) | 17
2 | C/C(=C\c1csc(C)n1)[C@@H]1C[C@@H]2O[C@@H]2CCC[C@H](C)[C@H](O)[C@@H](C)C(=O)C(C)(C)[C@@H](O)CC(=O)O1 [EPOTHILONE A] | 99.8 | 2.6 | 0.005 (≈ 0.00247 µg/mL) | 70 | 92.2 | 0.7 | 2.5 | 0.005 (≈ 0.00247 µg/mL) | 1.3
3 | C/C(=C\c1csc(C)n1)[C@@H]1C[C@@H]2O[C@@H]2CCC[C@H](C)[C@H](OC(=O)CCCCC(=O)O[C@H]2[C@@H](C)CCC[C@H]3O[C@H]3C[C@@H](/C(C)=C/c3csc(C)n3)OC(=O)C[C@H](O)C(C)(C)C(=O)[C@@H]2C)[C@@H](C)C(=O)C(C)(C)[C@@H](O)CC(=O)O1 | 0.7 | 405 | 0.1 (≈ 0.11 µg/mL) | 70500 | 0.2 | 40 | 412 | 0.1 (≈ 0.11 µg/mL) | 69
4 | C/C(=C\c1csc(C)n1)[C@@H]1C[C@@H]2O[C@@H]2CCC[C@H](C)[C@H](OC(=O)CCCSSCCCC(=O)O[C@H]2[C@@H](C)CCC[C@H]3O[C@H]3C[C@@H](/C(C)=C/c3csc(C)n3)OC(=O)C[C@H](O)C(C)(C)C(=O)[C@@H]2C)[C@@H](C)C(=O)C(C)(C)[C@@H](O)CC(=O)O1 | 0.2 | 383 | 0.1 (≈ 0.119 µg/mL) | 2000 | 0.5 | 133 | 432 | 0.1 (≈ 0.119 µg/mL) | 71
5 | C/C(=C\c1csc(C)n1)[C@@H]1C[C@@H]2O[C@@H]2CCC[C@H](C)[C@H](OC(=O)CSSCC(=O)O[C@H]2[C@@H](C)CCC[C@H]3O[C@H]3C[C@@H](/C(C)=C/c3csc(C)n3)OC(=O)C[C@H](O)C(C)(C)C(=O)[C@@H]2C)[C@@H](C)C(=O)C(C)(C)[C@@H](O)CC(=O)O1 | 1 | 319 | 0.05 (≈ 0.0567 µg/mL) | 1000 | 0.3 | 29 | 357 | 0.1 (≈ 0.113 µg/mL) | 290
6 | C/C(=C\c1csc(C)n1)[C@@H]1C[C@@H]2O[C@@H]2CCC[C@H](C)[C@H](OC(=O)CCCCCCCCC(=O)O[C@H]2[C@@H](C)CCC[C@H]3O[C@H]3C[C@@H](/C(C)=C/c3csc(C)n3)OC(=O)C[C@H](O)C(C)(C)C(=O)[C@@H]2C)[C@@H](C)C(=O)C(C)(C)[C@@H](O)CC(=O)O1 | 0.6 | 956 | 0.1 (≈ 0.115 µg/mL) | 5020 | 0.1 | 39 | 1030 | 0.05 (≈ 0.0577 µg/mL) | 13
7 | C/C(=C\c1csc(C)n1)[C@@H]1C[C@@H]2O[C@@H]2CCC[C@H](C)[C@H](OC(=O)CCSSCCC(=O)O[C@H]2[C@@H](C)CCC[C@H]3O[C@H]3C[C@@H](/C(C)=C/c3csc(C)n3)OC(=O)C[C@H](O)C(C)(C)C(=O)[C@@H]2C)[C@@H](C)C(=O)C(C)(C)[C@@H](O)CC(=O)O1 | 0.2 | 367 | 0.1 (≈ 0.116 µg/mL) | 3.3 | 0 | 111 | 379 | 0.05 (≈ 0.0581 µg/mL) | 43
